Results taken from ChEMBL document CHEMBL1811853, “Design and evaluation of 3-aminopyrazolopyridinone kinase inhibitors inspired by the natural product indirubin” (Bioorg Med Chem, 2011).

How the values were obtained:
[1] = biological target: Serine/threonine-protein kinase Chk2 (Homo sapiens, UniProt O96017); assay: Inhibition of CHK2 at 30 uM by microfluidic mobility shift assay
Procedure, shortened: (§1)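 Single-concentration screen, singlicate, 30 uM final (diluted from 1 mM DMSO solutions), fluorescently tagged peptide substrate appropriate to each kinase, ATP at apparent Km for each protein. Phosphorylated and unphosphorylated peptides separated electrophoretically; conversion is the phosphorylated peak area over the sum of both peaks. No-inhibitor and no-ATP controls; H89 reference on each plate.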

[2] = biological target: Insulin receptor (Homo sapiens) (UniProt P06213); assay: Inhibition of INSR at 30 uM by microfluidic mobility shift assay; procedure, shortened: as §1
[3] = biological target: Glycogen synthase kinase-3 beta (Homo sapiens) (UniProt P49841); assay: Inhibition of GSK3B at 30 uM by microfluidic mobility shift assay; procedure, shortened: as §1
[4] = biological target: T1, Serine/threonine-protein kinase D2 (Homo sapiens) (UniProt Q9BZL6); assay: Inhibition of PKD2 at 30 uM by microfluidic mobility shift assay; procedure, shortened: as §1
T1 sequence (whole entry): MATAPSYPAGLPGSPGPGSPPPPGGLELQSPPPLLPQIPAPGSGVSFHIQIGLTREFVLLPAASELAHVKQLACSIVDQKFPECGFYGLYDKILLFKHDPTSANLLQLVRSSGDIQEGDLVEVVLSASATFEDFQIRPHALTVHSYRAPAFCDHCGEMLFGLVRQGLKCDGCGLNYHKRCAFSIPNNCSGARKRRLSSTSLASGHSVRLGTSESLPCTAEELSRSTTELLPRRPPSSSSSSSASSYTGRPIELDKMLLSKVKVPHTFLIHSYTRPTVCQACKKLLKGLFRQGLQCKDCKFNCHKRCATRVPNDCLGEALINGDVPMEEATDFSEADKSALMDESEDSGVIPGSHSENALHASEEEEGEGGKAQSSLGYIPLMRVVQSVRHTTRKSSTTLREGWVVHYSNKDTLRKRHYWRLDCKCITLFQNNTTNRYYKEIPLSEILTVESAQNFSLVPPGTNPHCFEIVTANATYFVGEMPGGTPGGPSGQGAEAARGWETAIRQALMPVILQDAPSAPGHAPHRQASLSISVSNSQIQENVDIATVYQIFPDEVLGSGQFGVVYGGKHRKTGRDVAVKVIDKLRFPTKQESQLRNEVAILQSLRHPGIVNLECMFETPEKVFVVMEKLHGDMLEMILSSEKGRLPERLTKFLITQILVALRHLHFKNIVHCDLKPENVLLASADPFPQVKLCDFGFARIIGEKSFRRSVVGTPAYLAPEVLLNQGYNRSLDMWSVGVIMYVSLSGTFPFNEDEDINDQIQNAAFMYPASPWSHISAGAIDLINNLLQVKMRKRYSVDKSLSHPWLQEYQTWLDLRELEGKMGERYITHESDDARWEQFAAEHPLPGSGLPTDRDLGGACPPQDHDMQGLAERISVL

[5] = biological target: Tyrosine-protein kinase Lyn (Homo sapiens, UniProt P07948); assay: Inhibition of LYN at 30 uM by microfluidic mobility shift assay; procedure, shortened: as §1
[6] = biological target: Mitogen-activated protein kinase 1 (Homo sapiens) (UniProt P28482); assay: Inhibition of ERK2 at 30 uM by microfluidic mobility shift assay; procedure, shortened: as §1
[7] = biological target: Proto-oncogene tyrosine-protein kinase Src (Homo sapiens, UniProt P12931); assay: Inhibition of SRC at 30 uM by microfluidic mobility shift assay; procedure, shortened: as §1
[8] = biological target: Ribosomal protein S6 kinase alpha-5 (Homo sapiens) (UniProt O75582); assay: Inhibition of MSK1 at 30 uM by microfluidic mobility shift assay; procedure, shortened: as §1
[9] = Inhibition of PKA at 30 uM by microfluidic mobility shift assay; procedure, shortened: as §1
[10] = biological target: RAC-alpha serine/threonine-protein kinase (Homo sapiens) (UniProt P31749); assay: Inhibition of AKT1 at 30 uM by microfluidic mobility shift assay; procedure, shortened: as §1
[11] = biological target: Tyrosine-protein kinase Lck (Homo sapiens, UniProt P06239); assay: Inhibition of LCK at 30 uM by microfluidic mobility shift assay; procedure, shortened: as §1
[12] = biological target: T2, MAP kinase-activated protein kinase 5 (Homo sapiens) (UniProt Q8IW41); assay: Inhibition of PRAK1 at 30 uM by microfluidic mobility shift assay; procedure, shortened: as §1
T2 sequence (whole entry): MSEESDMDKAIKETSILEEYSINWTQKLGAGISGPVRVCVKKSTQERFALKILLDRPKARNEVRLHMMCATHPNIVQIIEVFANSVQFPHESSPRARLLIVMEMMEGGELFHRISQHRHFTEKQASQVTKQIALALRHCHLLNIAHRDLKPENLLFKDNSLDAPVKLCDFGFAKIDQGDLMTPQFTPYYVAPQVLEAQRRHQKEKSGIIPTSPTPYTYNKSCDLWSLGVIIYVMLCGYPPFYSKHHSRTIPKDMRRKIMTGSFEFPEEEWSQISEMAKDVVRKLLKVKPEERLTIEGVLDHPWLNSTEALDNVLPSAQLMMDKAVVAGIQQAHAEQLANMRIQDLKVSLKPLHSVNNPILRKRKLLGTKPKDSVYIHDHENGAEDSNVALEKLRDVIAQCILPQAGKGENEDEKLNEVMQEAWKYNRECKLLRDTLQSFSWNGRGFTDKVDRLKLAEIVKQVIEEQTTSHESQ

[13] = biological target: T3, Aurora kinase A (Homo sapiens) (UniProt O14965); assay: Inhibition of AurA at 30 uM by microfluidic mobility shift assay; procedure, shortened: as §1
T3 sequence (whole entry): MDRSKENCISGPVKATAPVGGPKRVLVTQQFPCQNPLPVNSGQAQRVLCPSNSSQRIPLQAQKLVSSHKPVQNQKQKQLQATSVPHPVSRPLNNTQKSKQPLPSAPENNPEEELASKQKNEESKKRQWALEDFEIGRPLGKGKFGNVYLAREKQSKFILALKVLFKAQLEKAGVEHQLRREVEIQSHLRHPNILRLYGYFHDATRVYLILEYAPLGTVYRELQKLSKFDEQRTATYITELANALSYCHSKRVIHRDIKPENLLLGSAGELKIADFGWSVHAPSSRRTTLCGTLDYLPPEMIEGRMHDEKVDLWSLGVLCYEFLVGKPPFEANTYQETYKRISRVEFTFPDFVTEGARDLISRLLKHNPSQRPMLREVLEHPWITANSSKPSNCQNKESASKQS

Chain of Tyrosine-protein kinase Lck (P06239 2-509 limits assumed): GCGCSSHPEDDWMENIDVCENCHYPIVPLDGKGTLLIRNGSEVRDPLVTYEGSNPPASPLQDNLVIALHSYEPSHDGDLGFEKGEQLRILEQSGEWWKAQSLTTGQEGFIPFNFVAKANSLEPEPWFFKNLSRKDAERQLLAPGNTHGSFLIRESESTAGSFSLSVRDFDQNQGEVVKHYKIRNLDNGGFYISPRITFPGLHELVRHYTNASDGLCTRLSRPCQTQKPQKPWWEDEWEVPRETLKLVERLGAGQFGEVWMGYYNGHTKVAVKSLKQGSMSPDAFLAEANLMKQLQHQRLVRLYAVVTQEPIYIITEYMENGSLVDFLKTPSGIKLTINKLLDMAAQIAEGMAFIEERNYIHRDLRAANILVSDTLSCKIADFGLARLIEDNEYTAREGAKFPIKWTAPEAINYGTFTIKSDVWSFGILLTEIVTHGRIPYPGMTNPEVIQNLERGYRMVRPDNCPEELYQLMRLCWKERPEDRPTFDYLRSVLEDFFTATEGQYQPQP
Chain of Ribosomal protein S6 kinase alpha-5 (Homo sapiens) (O75582 whole entry, looked up): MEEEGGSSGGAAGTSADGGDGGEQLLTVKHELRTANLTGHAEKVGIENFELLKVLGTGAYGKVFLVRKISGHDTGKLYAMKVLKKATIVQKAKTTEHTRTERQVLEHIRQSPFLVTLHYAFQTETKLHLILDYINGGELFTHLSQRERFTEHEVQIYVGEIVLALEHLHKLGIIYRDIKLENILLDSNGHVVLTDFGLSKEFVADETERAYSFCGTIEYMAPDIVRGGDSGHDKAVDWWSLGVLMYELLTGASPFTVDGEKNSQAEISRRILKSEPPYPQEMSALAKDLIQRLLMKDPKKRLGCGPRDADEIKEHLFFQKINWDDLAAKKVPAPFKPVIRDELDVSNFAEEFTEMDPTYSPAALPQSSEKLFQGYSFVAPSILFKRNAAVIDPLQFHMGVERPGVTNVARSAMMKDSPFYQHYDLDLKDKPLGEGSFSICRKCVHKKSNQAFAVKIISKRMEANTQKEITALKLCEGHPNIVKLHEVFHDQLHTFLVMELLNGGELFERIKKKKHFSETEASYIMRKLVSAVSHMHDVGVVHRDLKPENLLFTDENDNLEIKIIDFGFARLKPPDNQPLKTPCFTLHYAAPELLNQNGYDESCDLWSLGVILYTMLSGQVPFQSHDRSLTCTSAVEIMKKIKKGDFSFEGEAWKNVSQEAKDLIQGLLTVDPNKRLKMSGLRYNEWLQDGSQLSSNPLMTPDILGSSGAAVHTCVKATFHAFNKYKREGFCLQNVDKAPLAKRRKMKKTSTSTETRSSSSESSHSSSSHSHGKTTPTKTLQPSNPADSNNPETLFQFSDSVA
Chain of Insulin receptor (Homo sapiens) (P06213 28-758 limits assumed): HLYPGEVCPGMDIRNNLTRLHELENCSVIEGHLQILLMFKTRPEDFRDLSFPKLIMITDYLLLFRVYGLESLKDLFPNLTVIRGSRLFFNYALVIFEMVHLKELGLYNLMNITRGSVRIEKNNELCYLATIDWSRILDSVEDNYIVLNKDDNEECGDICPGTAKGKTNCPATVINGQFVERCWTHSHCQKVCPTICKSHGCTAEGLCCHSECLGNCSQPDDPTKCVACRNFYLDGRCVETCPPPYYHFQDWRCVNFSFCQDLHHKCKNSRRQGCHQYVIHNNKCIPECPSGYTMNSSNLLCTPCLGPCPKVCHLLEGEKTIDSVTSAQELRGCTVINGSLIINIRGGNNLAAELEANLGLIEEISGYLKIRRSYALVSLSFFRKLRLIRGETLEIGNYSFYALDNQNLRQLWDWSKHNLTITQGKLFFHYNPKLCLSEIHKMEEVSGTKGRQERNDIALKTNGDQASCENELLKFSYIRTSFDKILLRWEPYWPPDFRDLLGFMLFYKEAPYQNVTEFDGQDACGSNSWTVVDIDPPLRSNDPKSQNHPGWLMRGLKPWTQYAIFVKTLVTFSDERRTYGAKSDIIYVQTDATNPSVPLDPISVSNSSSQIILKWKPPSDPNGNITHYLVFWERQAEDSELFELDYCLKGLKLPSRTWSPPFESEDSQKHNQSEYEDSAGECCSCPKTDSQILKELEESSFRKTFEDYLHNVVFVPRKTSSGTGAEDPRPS
Chain of Insulin receptor (Homo sapiens) (P06213 763-1382 limits assumed): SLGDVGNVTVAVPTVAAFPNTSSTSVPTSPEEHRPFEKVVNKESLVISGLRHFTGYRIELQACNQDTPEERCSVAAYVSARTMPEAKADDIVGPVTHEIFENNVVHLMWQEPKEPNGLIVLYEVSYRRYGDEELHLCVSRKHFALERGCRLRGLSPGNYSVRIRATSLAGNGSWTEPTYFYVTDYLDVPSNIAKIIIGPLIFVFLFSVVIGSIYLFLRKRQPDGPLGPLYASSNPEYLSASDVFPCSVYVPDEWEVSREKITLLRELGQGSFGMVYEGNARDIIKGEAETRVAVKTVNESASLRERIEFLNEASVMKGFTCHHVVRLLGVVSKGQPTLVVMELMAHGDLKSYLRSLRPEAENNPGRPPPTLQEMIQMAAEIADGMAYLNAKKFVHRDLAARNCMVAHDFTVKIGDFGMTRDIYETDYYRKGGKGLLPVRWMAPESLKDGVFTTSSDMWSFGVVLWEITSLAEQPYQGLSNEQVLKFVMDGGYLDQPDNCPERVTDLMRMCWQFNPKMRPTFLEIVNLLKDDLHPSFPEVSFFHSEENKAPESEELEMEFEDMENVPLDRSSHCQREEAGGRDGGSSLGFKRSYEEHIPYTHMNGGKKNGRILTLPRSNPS
Chain of Glycogen synthase kinase-3 beta (Homo sapiens) (P49841 whole entry, looked up): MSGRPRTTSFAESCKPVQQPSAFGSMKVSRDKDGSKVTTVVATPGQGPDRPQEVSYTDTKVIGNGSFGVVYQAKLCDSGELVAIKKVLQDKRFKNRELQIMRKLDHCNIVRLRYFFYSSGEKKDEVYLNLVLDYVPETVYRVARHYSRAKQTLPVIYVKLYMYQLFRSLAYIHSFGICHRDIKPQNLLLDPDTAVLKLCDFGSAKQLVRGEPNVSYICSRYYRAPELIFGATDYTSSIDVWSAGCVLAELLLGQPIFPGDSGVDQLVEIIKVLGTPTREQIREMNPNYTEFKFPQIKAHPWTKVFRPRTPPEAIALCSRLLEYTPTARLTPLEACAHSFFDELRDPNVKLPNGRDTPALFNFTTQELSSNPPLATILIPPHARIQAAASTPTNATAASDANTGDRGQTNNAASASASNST
Chain of Tyrosine-protein kinase Lyn (P07948 2-512 limits assumed): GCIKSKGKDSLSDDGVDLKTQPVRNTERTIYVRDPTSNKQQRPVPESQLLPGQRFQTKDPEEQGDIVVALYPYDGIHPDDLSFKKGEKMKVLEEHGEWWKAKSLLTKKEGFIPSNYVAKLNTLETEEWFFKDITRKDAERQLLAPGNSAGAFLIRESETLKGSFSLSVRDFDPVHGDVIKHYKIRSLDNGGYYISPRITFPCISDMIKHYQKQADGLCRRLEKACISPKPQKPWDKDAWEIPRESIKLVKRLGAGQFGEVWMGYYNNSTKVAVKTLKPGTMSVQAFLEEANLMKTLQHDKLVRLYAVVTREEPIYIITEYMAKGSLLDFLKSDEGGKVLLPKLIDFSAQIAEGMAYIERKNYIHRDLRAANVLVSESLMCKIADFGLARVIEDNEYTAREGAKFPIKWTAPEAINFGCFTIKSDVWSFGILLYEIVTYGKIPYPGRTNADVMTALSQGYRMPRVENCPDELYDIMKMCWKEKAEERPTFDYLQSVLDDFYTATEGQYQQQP
Chain of Serine/threonine-protein kinase Chk2 (O96017 whole entry): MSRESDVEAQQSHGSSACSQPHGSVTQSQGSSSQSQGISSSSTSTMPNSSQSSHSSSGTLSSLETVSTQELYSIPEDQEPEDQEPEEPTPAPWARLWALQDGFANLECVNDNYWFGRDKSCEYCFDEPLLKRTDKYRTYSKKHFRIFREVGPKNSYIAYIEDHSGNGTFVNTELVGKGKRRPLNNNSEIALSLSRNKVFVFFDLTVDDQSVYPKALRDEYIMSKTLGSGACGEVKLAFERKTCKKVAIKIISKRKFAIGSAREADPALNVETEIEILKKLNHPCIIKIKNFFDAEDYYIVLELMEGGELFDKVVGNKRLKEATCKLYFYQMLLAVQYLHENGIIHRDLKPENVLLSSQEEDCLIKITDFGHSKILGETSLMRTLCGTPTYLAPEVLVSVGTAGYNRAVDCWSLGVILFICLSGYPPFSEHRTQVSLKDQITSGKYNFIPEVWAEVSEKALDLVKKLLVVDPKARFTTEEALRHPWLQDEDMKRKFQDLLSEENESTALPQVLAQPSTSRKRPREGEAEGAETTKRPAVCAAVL
Chain of Mitogen-activated protein kinase 1 (Homo sapiens) (P28482 whole entry): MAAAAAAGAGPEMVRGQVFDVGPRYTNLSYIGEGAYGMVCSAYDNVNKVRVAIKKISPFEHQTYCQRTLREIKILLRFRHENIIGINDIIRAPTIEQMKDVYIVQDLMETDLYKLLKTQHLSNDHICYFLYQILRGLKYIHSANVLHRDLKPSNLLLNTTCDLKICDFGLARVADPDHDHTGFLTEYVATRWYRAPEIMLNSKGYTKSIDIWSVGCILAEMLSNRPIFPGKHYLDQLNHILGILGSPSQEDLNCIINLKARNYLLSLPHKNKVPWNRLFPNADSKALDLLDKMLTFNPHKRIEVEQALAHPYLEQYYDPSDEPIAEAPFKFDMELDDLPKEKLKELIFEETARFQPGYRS
Chain of RAC-alpha serine/threonine-protein kinase (Homo sapiens) (P31749 whole entry): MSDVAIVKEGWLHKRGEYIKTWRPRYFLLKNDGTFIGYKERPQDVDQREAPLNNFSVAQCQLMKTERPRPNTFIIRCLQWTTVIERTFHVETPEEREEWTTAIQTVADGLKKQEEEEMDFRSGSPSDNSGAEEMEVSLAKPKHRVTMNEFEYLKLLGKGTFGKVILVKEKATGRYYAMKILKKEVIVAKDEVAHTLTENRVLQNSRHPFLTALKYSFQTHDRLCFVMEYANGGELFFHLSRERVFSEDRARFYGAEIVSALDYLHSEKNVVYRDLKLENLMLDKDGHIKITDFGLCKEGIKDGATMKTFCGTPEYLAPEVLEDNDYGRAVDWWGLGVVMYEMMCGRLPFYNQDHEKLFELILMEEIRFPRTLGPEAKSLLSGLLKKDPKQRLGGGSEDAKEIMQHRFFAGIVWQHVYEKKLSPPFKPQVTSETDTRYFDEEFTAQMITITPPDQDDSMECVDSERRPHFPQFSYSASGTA

Structure (SMILES) | inhibition [1] [%] | inhibition [2] [%] | inhibition [3] [%] | inhibition [4] [%] | inhibition [5] [%] | inhibition [6] [%] | inhibition [7] [%] | inhibition [8] [%] | inhibition [9] [%] | inhibition [10] [%] | inhibition [11] [%] | inhibition [12] [%] | inhibition [13] [%]
COCCNc1nc(C)cc2c1c(N)nn2C | -2 | 0 | 1 | 4 | 6 | 8 | 2 | 0 | 19 | 6 | 1 | 5 | 15
CC(=O)Nc1nn(C)c2cc(-c3ccccc3)[nH]c(=O)c12 | 4 | 5 | 17 | 9 | 13 | 2 | 12 | 3 | -2 | -9 | 8 | 3 | 2
COC(=O)CCc1c(C)[nH]c(=O)c2c(N)nn(C)c12 | -1 | 3 | 17 | 5 | 6 | 5 | 13 | 7 | 3 | 5 | 9 | 2 | 9
CN1CCN(c2ccc(-c3cc4c(c(N)nn4C)c(=O)[nH]3)cc2)CC1 | 53 | 9 | 45 | 34 | 54 | 4 | 80 | 29 | 81 | 8 | 65 | 26 | 52
Cn1nc2c3c(nc(-c4ccccc4)cc31)NCC(=O)N2 | 5 | 2 | 14 | 17 | 6 | 2 | 22 | 0 | 0 | 10 | 6 | 3 | 20
CC(C)(C)c1cc2nn(-c3ccccc3)c(N)c2c(=O)[nH]1 | 5 | 4 | 31 | 15 | 8 | 18 | 7 | -1 | 1 | 7 | 8 | 2 | 9
CN1CCN(c2ccc(-c3cc4nn(-c5ccccc5)c(N)c4c(=O)[nH]3)cc2)CC1 | 18 | 8 | 12 | 15 | 100 | 7 | 99 | 12 | 2 | 3 | 100 | 4 | 66
Cc1cc2c(c(NC(=O)Nc3ccccc3)nn2C)c(=O)[nH]1 | 2 | -5 | 2 | -4 | 16 | 7 | 17 | 0 | -6 | 4 | 12 | 4 | 10
CC(=O)Nc1nn(C)c2cc(-c3ccc(N4CCN(C)CC4)cc3)[nH]c(=O)c12 | 3 | 2 | -3 | 13 | 8 | 4 | 20 | 0 | 3 | 4 | 10 | 6 | 15

Next, values leading:

inhibition [1] [%] | inhibition [2] [%] | inhibition [3] [%] | inhibition [4] [%] | inhibition [5] [%] | inhibition [6] [%] | inhibition [7] [%] | inhibition [8] [%] | inhibition [9] [%] | inhibition [10] [%] | inhibition [11] [%] | inhibition [12] [%] | inhibition [13] [%] | Structure (SMILES)
34 | 9 | 95 | 29 | 39 | 38 | 46 | 29 | 55 | 2 | 37 | 13 | 43 | Nc1n[nH]c2cc(-c3ccncc3)[nH]c(=O)c12
27 | 7 | 71 | 26 | 39 | 14 | 46 | 36 | 35 | 7 | 34 | 12 | 42 | Nc1n[nH]c2cc(-c3cccnc3)[nH]c(=O)c12
25 | 16 | 46 | 17 | 10 | 9 | 18 | -4 | 5 | 7 | 21 | 9 | 7 | Cn1nc(N)c2c(=O)[nH]c(-c3ccccn3)cc21
27 | -2 | 18 | -1 | 3 | 0 | 14 | 56 | 57 | -3 | 6 | 8 | 23 | Cc1cc2[nH]nc(N)c2c(=O)[nH]1
38 | 6 | 41 | 15 | 63 | -3 | 74 | 39 | 88 | -1 | 44 | 11 | 51 | Nc1n[nH]c2cc(-c3ccc(N4CCOCC4)cc3)[nH]c(=O)c12
43 | 6 | 78 | 28 | 56 | 12 | 59 | 62 | 82 | 21 | 54 | 7 | 49 | COc1ccc(-c2cc3[nH]nc(N)c3c(=O)[nH]2)cc1
